ChEMBL document CHEMBL3872254, “Design, synthesis and biological evaluation of alkylamino biphenylamides as Hsp90 C-terminal inhibitors” (Bioorg Med Chem, 2017)
Calls of active or inactive are those of the source. The calls are words filed in the database; no cut-off is given here.

Experiments:
[1] = Anti-proliferative activity against ER positive human MCF7 cells measured after 72 hrs by MTS/PMS assay; assay type: functional, cell-based; conditions: MCF7, 72 h
Method in brief: (§1)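 Cells grown in 1:1 Advanced DMEM/F12 with non-essential amino acids, 2 mM L-glutamine, penicillin/streptomycin, 10% FBS, 37 °C, 5% CO2; seeded 2000/well, attached overnight. Compound added in DMSO (1% final), 72 h incubation; viable cells by MTS/PMS. 1% DMSO wells set as 100% proliferation; IC50 from separate experiments run in triplicate, mean ± SD of at least two experiments.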

[2] = Anti-proliferative activity against human SKBR3 cells over-expressing Her2 measured after 72 hrs by MTS/PMS assay; assay type: functional, cell-based; conditions: SK-BR-3, 72 h; method in brief: as §1
[3] = Effect on actin expression in human MCF7 cells at 0.2 to 10 uM measured after 24 hrs by Western blot method; assay type: ADME, cell-based; conditions: mcf7, 24 h
Method in brief: (§2)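 MCF-7 cells cultured as for proliferation, exposed to compound in DMSO (1% final) for 24 h alongside geldanamycin 0.5 μM and DMSO controls. Harvested in cold PBS, lysed 1 h on ice in RIPA with 1 mM PMSF, 2 mM orthovanadate, protease inhibitors; cleared 14000g 10 min 4 °C. BCA-normalized 20 μg protein, reducing SDS-PAGE, nitrocellulose, specific antibodies, HRP secondary, chemiluminescence.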

[4] = biological target: T1, Heat shock protein HSP90 (Homo sapiens) (UniProt P07900+P08238); assay: Inhibition of C-terminal Hsp90 in human MCF7 cells assessed as degradation of Raf-1 measured after 24 hrs by Western blot method; assay type: cell-based; method in brief: as §2
[5] = biological target: T1, Heat shock protein HSP90 (Homo sapiens); assay: Inhibition of C-terminal Hsp90 in human MCF7 cells assessed as degradation of Akt measured after 24 hrs by Western blot method; assay type: cell-based; method in brief: as §2
[6] = biological target: T1, Heat shock protein HSP90 (Homo sapiens); assay: Inhibition of C-terminal Hsp90 in human PC3MM2 cells assessed as decrease in Hsp90-dependent refolding of thermally denatured luciferase at 0.1 to 100 uM; assay type: cell-based
Method in brief: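 Hsp90-dependent luciferase refolding measured in PC3-MM2 cells; compounds tested at 0.1−100 μM against DMSO vehicle, with a reference Hsp90 inhibitor as positive control.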

[7] = biological target: T1, Heat shock protein HSP90 (Homo sapiens); assay: Inhibition of C-terminal Hsp90 in human MCF7 cells assessed as degradation of Her2 measured after 24 hrs by Western blot method; assay type: cell-based; method in brief: as §2

## COCOc1cc(-c2ccc(NC(=O)c3ccc(OC)c(-c4cccc(OC)c4)c3)cc2)ccc1OC1CCN(C)CC1
[1]
  IC50: 990 nM
[2]
  IC50: 820 nM

## COc1cccc(-c2cc(C(=O)Nc3ccc(-c4ccc(OC5CCN(C)CC5)cc4)cc3)ccc2OC)c1
[1]
  IC50: 710 nM
[2]
  IC50: 470 nM

## COc1cccc(-c2cc(C(=O)Nc3ccc(-c4ccc(OC5CCN(C)CC5)cc4)cc3OCCN(C)C)ccc2OC)c1
[1]
  IC50: 810 nM
[2]
  IC50: 840 nM

## COc1cccc(-c2cc(C(=O)Nc3ccc(-c4ccc(OC5CCN(C)CC5)cc4OC4CCCCC4)cc3)ccc2OC)c1
[1]
  IC50: 2360 nM
[2]
  IC50: 3240 nM

## COc1cccc(-c2cc(C(=O)Nc3ccc(-c4ccc(OC5CCN(C)CC5)cc4)c(OCCN(C)C)c3)ccc2OC)c1
[1]
  IC50: 790 nM
[2]
  IC50: 650 nM

## COc1cccc(-c2cc(C(=O)Nc3ccc(-c4ccc(OC5CCN(C)CC5)cc4)cc3OCCCN(C)C)ccc2OC)c1
[1]
  IC50: 750 nM
[2]
  IC50: 690 nM

## COc1cccc(-c2cc(C(=O)Nc3ccc(-c4ccc(OC5CCN(C)CC5)cc4O)cc3)ccc2OC)c1
[1]
  IC50: 4070 nM
[2]
  IC50: 3550 nM

## COc1cccc(-c2cc(C(=O)Nc3ccc(-c4ccc(OC5CCN(C)CC5)cc4OCCCN(C)C)cc3)ccc2OC)c1
[3]
  Activity: Non-Toxic
[4]
  inhibition: Dose-dependent effect
[1]
  IC50: 840 nM
[5]
  inhibition: Dose-dependent effect
[6]
  inhibition: Active
[7]
  inhibition: Dose-dependent effect
[2]
  IC50: 340 nM

## COc1cccc(-c2cc(C(=O)Nc3ccc(-c4ccc(OC5CCN(C)CC5)cc4)c(O)c3)ccc2OC)c1
[1]
  IC50: 1800 nM
[2]
  IC50: 3430 nM

## COc1cccc(-c2cc(C(=O)Nc3ccc(-c4ccc(OC5CCN(C)CC5)cc4)c(OCCCN(C)C)c3)ccc2OC)c1
[1]
  IC50: 670 nM
[2]
  IC50: 550 nM

## COc1cccc(-c2cc(C(=O)Nc3ccc(-c4ccc(OC5CCN(C)CC5)cc4OCCCOC(C)=O)cc3)ccc2OC)c1
[1]
  IC50: 2490 nM
[2]
  IC50: 1960 nM

## COc1cccc(-c2cc(C(=O)Nc3ccc(-c4ccc(OC5CCN(C)CC5)c(OCCCN(C)C)c4)cc3)ccc2OC)c1
[1]
  IC50: 1050 nM
[2]
  IC50: 750 nM

## COc1cccc(-c2cc(C(=O)Nc3ccc(-c4ccc(OC5CCN(C)CC5)cc4OCCCCN(C)C)cc3)ccc2OC)c1
[1]
  IC50: 1120 nM
[2]
  IC50: 1270 nM

## COc1cccc(-c2cc(C(=O)Nc3ccc(-c4ccc(OC5CCN(C)CC5)c(O)c4)cc3)ccc2OC)c1
[1]
  IC50: 1220 nM
[2]
  IC50: 1560 nM

## COc1cccc(-c2cc(C(=O)Nc3ccc(-c4ccc(OC5CCN(C)CC5)cc4)cc3O)ccc2OC)c1
[1]
  IC50: 710 nM
[2]
  IC50: 910 nM

## COc1cccc(-c2cc(C(=O)Nc3ccc(-c4ccc(OC5CCN(C)CC5)c(OCCN(C)C)c4)cc3)ccc2OC)c1
[1]
  IC50: 700 nM
[2]
  IC50: 400 nM

## COc1cccc(-c2cc(C(=O)Nc3ccc(-c4ccc(OC5CCN(C)CC5)cc4OCCCN4C(=O)c5ccccc5C4=O)cc3)ccc2OC)c1
[1]
  IC50: 1430 nM
[2]
  IC50: 3130 nM

## COCOc1cc(OC2CCN(C)CC2)ccc1-c1ccc(NC(=O)c2ccc(OC)c(-c3cccc(OC)c3)c2)cc1
[1]
  IC50: 1380 nM
[2]
  IC50: 1140 nM

## COc1cccc(-c2cc(C(=O)Nc3ccc(-c4ccc(OC5CCN(C)CC5)cc4OCCN(C)C)cc3)ccc2OC)c1
[1]
  IC50: 1040 nM
[6]
  inhibition: Active
[2]
  IC50: 390 nM

## COc1cccc(-c2cc(C(=O)Nc3ccc(-c4ccc(OC5CCN(C)CC5)cc4OC4CCN(C)CC4)cc3)ccc2OC)c1
[1]
  IC50: 2540 nM
[2]
  IC50: 1160 nM

## COc1cccc(-c2cc(C(=O)Nc3ccc(-c4ccc(OC5CCN(C)CC5)cc4OCCCO)cc3)ccc2OC)c1
[1]
  IC50: 3110 nM
[2]
  IC50: 3870 nM
